Assay outcomes: PubChem BioAssay, several laboratories
Most compounds without a hit are left out; they make up all but 0.91% or so of the library.
PMI act: activators of human PMI, primary screen, biochemical, fluorescence intensity, near-Km mannose 6-phosphate | activation factor at 20 µM | purified human PMI, coupled resazurin fluorescence, 20 min; active compounds read high; 1 = vehicle control, 0 substrate-free wells | Mannose-6-phosphate isomerase (Homo sapiens), P34949 | hit rate 0.005% among 190,000;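 active means activation factor of 2 or more at 20 µM, relative to plate controls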
DTT redox prof: compounds producing H2O2 with reducing agent – biochemical, NIH compound library profiling, artefact control for MLSCN library redox annotation, primary screen. DTT-dependent redox cycling H2O2, phenol red/HRP absorbance; 100% = 100 µM peroxide control, 0% = buffer. activation, % at 10 µM. hit rate 0.03% among 200,000. AID 878, 2007;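 active means activation of at least 50% relative to the plate's high and low controls in the primary single-dose screen; inactive means activation below 50%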;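 further: compound incubated with DTT at 0.8 mM final as the reducing agent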
PMI act satM6P: human PMI activators, high substrate, primary screen, biochemical, fluorescence intensity, near-saturating mannose 6-phosphate | Mannose-6-phosphate isomerase (Homo sapiens), P34949 | coupled PMI enzyme assay, resazurin fluorescence, 20 min; active compounds read high; 1 = untreated enzyme, 0 = substrate-free blank | activation factor at 20 µM | hit rate 0.34% among 190,000 | AID 1216, 2008;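 active means activation factor of 2 or more at 20 µM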
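Technique: Diaphorase-driven resazurin-to-resorufin fluorescence, excitation 544, emission 590 nm | Assay system: Human PMI in coupled enzyme assay | Times: Enzyme reaction with compound 20 min at room temperature | Medium: HEPES-buffered pH 7.4 with magnesium and detergent | Reagent: Mannose-6-phosphate 1.0 mM (near-saturating) plus 0.22 mM NADP+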
Tb hexokinase: Trypanosoma brucei hexokinase 1 inhibitors, primary screen, biochemical, G6PDH-coupled NADH absorbance, MLSCN library | hexokinase 1 [Trypanosoma brucei] | inhibition, % at 10 µM | hit rate 0.11% among 220,000 | recombinant TbHK1, G6PDH-coupled NADH A340;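 active means inhibition of 50% or more in the single-dose primary screen; inactive means inhibition below 50%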
G6PDH counter: L. mesenteroides G6PDH inhibitors, counter-screen for G6PDH-coupled screening assays, biochemical, Leuconostoc mesenteroides enzyme | glucose-6-phosphate dehydrogenase [Leuconostoc mesenteroides] | Purified L. mesenteroides G6PDH, diaphorase/resazurin coupled fluorescence, 45 min | inhibition, % at 5 µM | hit rate 0.12% among 200,000; in the data active means inhibition above about 50%
p97 inhibitor: inhibitors of human p97 ATPase, primary screen, biochemical. AID 1481, 2009. inhibition, % at 8 µM. recombinant p97 ATPase, Kinase-Glo ATP luminescence, 3 h. Transitional endoplasmic reticulum ATPase (Homo sapiens), P55072. hit rate 0.42% among 220,000; in the data active means inhibition above about 15%
Target sequence (P55072 whole entry, looked up): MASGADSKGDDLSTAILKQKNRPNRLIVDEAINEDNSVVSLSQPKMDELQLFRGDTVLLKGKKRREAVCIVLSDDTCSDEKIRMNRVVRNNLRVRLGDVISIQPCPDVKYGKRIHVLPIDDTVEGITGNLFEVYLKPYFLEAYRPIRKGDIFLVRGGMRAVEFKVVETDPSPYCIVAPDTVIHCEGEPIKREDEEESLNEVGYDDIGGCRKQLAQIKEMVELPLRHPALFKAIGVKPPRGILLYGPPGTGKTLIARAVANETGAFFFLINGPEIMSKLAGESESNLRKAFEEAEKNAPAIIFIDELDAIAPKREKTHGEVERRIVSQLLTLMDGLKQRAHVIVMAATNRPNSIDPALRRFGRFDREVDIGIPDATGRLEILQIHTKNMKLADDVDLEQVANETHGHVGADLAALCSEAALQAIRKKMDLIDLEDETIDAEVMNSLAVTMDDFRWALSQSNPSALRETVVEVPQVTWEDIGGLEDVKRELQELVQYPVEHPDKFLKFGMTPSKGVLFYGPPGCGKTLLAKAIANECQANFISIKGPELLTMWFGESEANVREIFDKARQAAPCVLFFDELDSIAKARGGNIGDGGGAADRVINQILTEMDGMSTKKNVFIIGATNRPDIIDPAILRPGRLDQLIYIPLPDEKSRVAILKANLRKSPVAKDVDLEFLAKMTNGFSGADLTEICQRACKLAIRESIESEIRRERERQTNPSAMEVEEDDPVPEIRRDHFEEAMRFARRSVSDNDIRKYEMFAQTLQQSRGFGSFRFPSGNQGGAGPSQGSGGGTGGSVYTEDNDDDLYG
Of the large screens only hits and unclear results are named; the others gave an inactive call.

CC(C)c1ccccc1NC(=O)COC(=O)c1c2c(nc3ccccc13)CCN(Cc1ccccc1)C2	PMI act satM6P 2.1
CC(=O)/C(=N/Nc1ccccc1C)N1CCOCC1	PMI act satM6P 2.4
O=C(NC1CCCCC1)Oc1cccc2ccccc12	G6PDH counter 52
CCCn1nc([N+](=O)[O-])c(C(C#N)c2nc3ccccc3o2)c(Cl)c1=O (stereo not given)	none
CCCC(=O)NC(c1ccco1)c1cc([N+](=O)[O-])c2cccnc2c1O (stereo not given)	G6PDH counter 56
Cc1ccc(N(CC(=O)N=Nc2c(O)[nH]c3ccccc23)S(C)(=O)=O)c(C)c1	none
O=C(O)CSc1nnnn1C1CCCCC1	none
CCCNC1=C(N(C(C)=O)c2cccc(F)c2)C(=O)c2ccccc2C1=O	G6PDH counter 52
CCC(=O)Nc1c(S(=O)(=O)c2ccc(C)cc2)c2nc3ccccc3nc2n1C(C)c1ccccc1 (stereo not given)	none
Cc1cccn2c(=O)c3cc(C#N)c(=NC(=O)c4ccncc4)n(CCCOC(C)C)c3nc12	PMI act satM6P 2
CC(Sc1ccc2nnc(-c3ccc(F)cc3)n2n1)C(=O)O (stereo not given)	PMI act satM6P 2.2
Cc1ccc(NC(=O)COC(=O)CNC(=O)c2ccco2)cc1	none
COc1ccc(Cc2nc3ccccc3n2C)cc1	none
CCOc1cc(C(=O)OCC(=O)Nc2ncc(Cl)c(C)c2Cl)ccc1OCC(=O)N1CCOCC1	none
COCCCNC(=S)NCCCNc1nc2cc(C)cc(C)c2cc1C#N	PMI act satM6P 2.5
NNC(=O)c1ccc2c(c1)S(=O)(=O)NNC2=O	PMI act satM6P 2.9
O=C(C1=C(c2ccccc2)C(=O)c2ccccc2C1=O)c1ccccc1	G6PDH counter 58
CCCSc1nc2sc3c(c2c(=O)[nH]1)CCN(Cc1ccccc1)C3	none
CCN(CC)CCNC(=O)C(C)c1nn(CC)c(=O)c2ccccc12 (stereo not given)	none
CCOC(=O)c1c(NC(N)=O)sc(C)c1C	none
CC(=O)/C(=N/Nc1cccc(Cl)c1)N1CCOCC1	PMI act satM6P 2
O=C1CC(=C2c3ccccc3-c3ccccc32)C(=O)N1CCN1CCN(c2ccccc2)CC1	none (no result: PMI act, PMI act satM6P, G6PDH counter)
CCOC(=O)C(=O)NNc1ccc(Cl)cc1	PMI act satM6P 2.5
Cc1cc(C(=O)OCC(=O)NC2CCCCC2)c(C)o1	DTT redox prof 51
C=CCOc1c(OC)cc(/C=N/Nc2cccc(C(=O)O)c2)c(Br)c1Br	PMI act satM6P 2.4
Cn1c(=O)c2c(nc(CN3CCc4ccccc4C3)n2CCc2ccccc2)n(C)c1=O	none (no result: PMI act, PMI act satM6P, G6PDH counter)
CCCc1c(C)nc2ccccc2c1SCCC#N	PMI act satM6P 2.3
O=C(O)c1ccc(NS(=O)(=O)c2ccc3c(c2)C(=O)c2ccccc2C3=O)cc1	none
CCOC(=O)c1cc(NC(=O)c2ccc(C)cc2)c(=O)oc1C(F)(F)F	PMI act satM6P 2.6
C/C(=N\Nc1nc(-c2ccccc2)cs1)c1cccs1	PMI act satM6P 2.2
COc1ccc(N2CC(C(=O)N/N=C/c3ccc([N+](=O)[O-])cc3)CC2=O)cc1 (stereo not given)	none
O=C(NC(=S)Nc1nc2c(ccc3ccccc32)s1)c1cccs1	none
C/C(=N\Nc1ccc(Cl)cc1)c1ccccn1	PMI act satM6P 2.1
Cc1cc(C(=O)Nc2nc(-c3ccccn3)cs2)ccc1[N+](=O)[O-]	PMI act satM6P 2.4
CCOC(=O)c1c(C)c(/C=N/Nc2ccccc2)n(C)c1C	PMI act satM6P 2.5
CC(C)(C)c1ccc(/C=C/C(=O)Nc2nncs2)cc1	none
Cc1nn(C)c(C)c1C1Nc2ccccc2C(=O)N1O (stereo not given)	PMI act satM6P 2
C/C(=N\Nc1nc2ccccc2s1)c1cccs1	none
COCc1[nH]c(=S)[nH]c(=O)c1C	none (no result: PMI act, DTT redox prof, PMI act satM6P, G6PDH counter)
CC1Nc2nc(N(C)C)[nH]c(=O)c2NC1C (stereo not given)	PMI act satM6P 2.7
Cc1ccc(S(=O)(=O)Nc2c(C)nc3nc[nH]n3c2=O)c(C)c1	none
